Reference: paper PMC10205783 (Immuno-Oncology and Technology, 2023)
Values after ≈ are worked out from the molar mass of the structure shown.

Key:
[1] = molecular target: 5-hydroxytryptamine 2B (5-HT2B) receptor (Homo sapiens, UniProt P41595); assay: 5-HT2B receptor binding; conditions: only hit of the panels
[2] = In vitro toxicology; conditions: based on absence of in vitro toxicology findings
[3] = tested on: LPA1, LPA2, LPA3, LPA5, S1P1, S1P2, SP3, S1P4 and S1P5; SafetyScreen44 panel; assay: Off-target profiling on lipid receptor panel and SafetyScreen44 panel; format: binding
[4] = 4-week GLP toxicology study in dogs; format: in vivo
[5] = tested on: bleomycin-induced pulmonary fibrosis; assay: Bleomycin-induced pulmonary fibrosis; format: in vivo, C57BL/6 mice
Outline: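 Anaesthetised male C57BL/6 mice given intranasal bleomycin (0.6 mg/ml) or saline. Test compound 10 mg/kg or methocel/PBS vehicle by oral gavage twice daily from day 0 for 21 days; body weight monitored. Day 21: terminal plasma; BALF by two ice-cold saline lavages via tracheal cannula, supernatant after centrifugation. LPA species by LC-MS/MS; Mann–Whitney test.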

[6] = tested on: tumor-infiltrating lymphocyte (TIL) migration; conditions: LPA chemorepulsion of T cells; cited from earlier work
[7] = 4-week GLP toxicology study in rats; format: in vivo
[8] = tested on: 4T1 tumors; assay: 4T1 metastasis assay with resection of the primary tumor; format: in vivo, BALB/c mice
Outline: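 Female BALB/c mice implanted surgically with 4T1 cells in the mammary fat-pad, n = 12 per group. Primary tumour resected at day 15 and weighed. Test compound 100 mg/kg b.i.d. by oral gavage. Lungs and bone marrow harvested 20 days after resection. Lungs fixed and H&E-stained for metastases. Bone marrow flushed from hind limbs, cultured in complete medium with 6-thioguanine 10 μg/ml, colonies crystal violet-stained.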

[9] = molecular target: 5-HT2B (Homo sapiens, UniProt P41595); assay: 5-HT2B antagonist confirmation; format: biochemical
5-HT2B, sequence (P41595 whole entry, species assumed): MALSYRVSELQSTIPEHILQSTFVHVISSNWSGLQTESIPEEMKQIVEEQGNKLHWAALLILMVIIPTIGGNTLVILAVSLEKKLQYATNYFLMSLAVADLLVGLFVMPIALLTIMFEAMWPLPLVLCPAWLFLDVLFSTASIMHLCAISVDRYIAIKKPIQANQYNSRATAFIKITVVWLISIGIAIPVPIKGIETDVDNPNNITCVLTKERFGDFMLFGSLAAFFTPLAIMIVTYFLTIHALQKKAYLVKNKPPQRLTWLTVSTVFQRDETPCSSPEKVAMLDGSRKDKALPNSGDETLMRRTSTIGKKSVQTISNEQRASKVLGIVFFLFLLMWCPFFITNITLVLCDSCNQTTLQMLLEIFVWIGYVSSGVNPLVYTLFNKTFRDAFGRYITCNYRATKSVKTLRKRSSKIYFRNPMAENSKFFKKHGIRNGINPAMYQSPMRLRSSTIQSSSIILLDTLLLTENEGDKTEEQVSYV

[10] = tested on: circulating LPA C18:2; assay: First-in-human single ascending oral dose study: LPA C18:2 pharmacodynamics; format: in vivo, healthy male volunteers
[11] = First-in-human single ascending oral dose study: safety and pharmacokinetics
[12] = tested on: E0771 tumors; assay: E0771 orthotopic breast cancer model; format: in vivo, C57BL/6 mice
[13] = Pharmacokinetics in male CD1 mice: plasma exposure after oral gavage; format: in vivo; conditions: male CD1 mice, 3, 10 and 30 mg/kg oral gavage
[14] = tested on: respiratory functions; assay: GLP safety pharmacology, respiratory functions in rats; format: in vivo
[15] = tested on: stimulated human primary cells (lung epithelial cells and fibroblasts; lung fibroblasts only; renal epithelial cells with lung fibroblasts); assay: BioMAP Fibrosis phenotypic screening panel; format: cell-based; conditions: 6 μM, 48 h, TGF-β and TNF-α stimulated co-cultures
Outline: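 Three co-culture systems of human primary cells: lung epithelial cells with lung fibroblasts, lung fibroblasts alone, renal epithelial cells with lung fibroblasts. Cells stimulated with TGF-β and TNF-α, then exposed 48 h to test compound at 0.24, 1.2 and 6 μM. Biomarkers quantified by ELISA. Significance envelope: 95% CI bounds of historical vehicle controls.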

[16] = molecular target: hERG tail current (Homo sapiens, UniProt Q12809); assay: GLP hERG assay; format: cell-based
hERG tail current, sequence (Q12809 whole entry): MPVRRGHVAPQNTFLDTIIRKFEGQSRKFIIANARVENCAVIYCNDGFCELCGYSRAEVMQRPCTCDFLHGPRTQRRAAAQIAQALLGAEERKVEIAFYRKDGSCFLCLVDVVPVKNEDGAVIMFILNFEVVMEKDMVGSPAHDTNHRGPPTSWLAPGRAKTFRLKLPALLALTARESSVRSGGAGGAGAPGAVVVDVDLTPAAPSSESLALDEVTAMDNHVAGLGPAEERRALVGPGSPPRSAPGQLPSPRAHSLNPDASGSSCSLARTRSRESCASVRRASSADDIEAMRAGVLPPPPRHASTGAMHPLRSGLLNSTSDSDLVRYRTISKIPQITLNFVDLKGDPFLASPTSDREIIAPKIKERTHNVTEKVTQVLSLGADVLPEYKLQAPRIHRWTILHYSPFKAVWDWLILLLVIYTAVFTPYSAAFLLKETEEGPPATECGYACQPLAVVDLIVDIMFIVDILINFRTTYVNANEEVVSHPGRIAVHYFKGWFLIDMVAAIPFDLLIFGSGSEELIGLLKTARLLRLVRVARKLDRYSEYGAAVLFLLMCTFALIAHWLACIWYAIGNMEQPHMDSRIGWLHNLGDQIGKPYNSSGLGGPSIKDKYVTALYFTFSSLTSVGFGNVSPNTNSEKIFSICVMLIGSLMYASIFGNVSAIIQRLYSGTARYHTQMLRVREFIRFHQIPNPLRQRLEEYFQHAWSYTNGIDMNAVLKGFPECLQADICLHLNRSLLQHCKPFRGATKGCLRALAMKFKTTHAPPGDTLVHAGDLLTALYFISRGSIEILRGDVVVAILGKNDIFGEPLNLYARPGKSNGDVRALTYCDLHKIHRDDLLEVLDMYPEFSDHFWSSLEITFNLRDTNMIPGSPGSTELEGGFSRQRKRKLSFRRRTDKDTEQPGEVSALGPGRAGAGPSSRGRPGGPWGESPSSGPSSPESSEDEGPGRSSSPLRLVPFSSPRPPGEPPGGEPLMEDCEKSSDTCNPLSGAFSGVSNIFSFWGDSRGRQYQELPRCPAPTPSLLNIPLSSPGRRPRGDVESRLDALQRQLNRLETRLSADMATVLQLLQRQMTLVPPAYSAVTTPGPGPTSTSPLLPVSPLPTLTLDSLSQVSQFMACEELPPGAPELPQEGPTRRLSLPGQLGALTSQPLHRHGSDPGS

[17] = tested on: circulating LPA C18:2; assay: Pharmacodynamics in male CD1 mice: circulating LPA C18:2 after oral dose; format: in vivo
[18] = tested on: cardiovascular and neurobehavioral functions; assay: GLP safety pharmacology, cardiovascular and neurobehavioral functions in dogs; format: in vivo
[19] = phase II, IPF patients, cited from earlier work
[20] = tested on: bleomycin-induced pulmonary fibrosis; conditions: mouse; cited from earlier work
[21] = 4T1, 20 days after removal of primary tumor
[22] = single oral dose, healthy male volunteers

5-hydroxytryptamine 2B (5-HT2B) receptor, sequence (P41595 whole entry): as the sequence (P41595 whole entry, species assumed) above

C[C@H](NC(=O)CCc1nc2cccnc2n1Cc1ccc(OC(F)(F)F)cc1)c1ccc(Cl)cc1 [IOA-289]
binding to 5-HT2B receptor [1]: sub-micromolar binding | risk for genotoxicity, phototoxicity and cytotoxicity [2]: low risk | off-target interactions [3]: no to minimal potential off-target interactions | NOAEL at 4 weeks ([4]; dog, in vivo, po): 60 mg/kg/day | main target organs for toxicity ([4]; dogs): the gastrointestinal tract, the liver, the bladder and the parotid gland | LPA C18:2 levels in BALF ([5]; BLM model, day 21): significantly reduced | LPA C18:2 levels in plasma ([5]; BLM model, day 21): significantly reduced | severity of the BLM model followed by body weight ([5]; compared with vehicle treatment): alleviated the severity substantially | TIL migration in vitro [6]: can rescue | NOAEL at 4 weeks ([7]; rat, in vivo, po): 300 mg/kg/day | main target organs for toxicity ([7]; rats, all findings reversible): the liver, the bone marrow and the stomach in both sexes and additionally the kidneys, the testes and thyroids in males | bone metastases (colony formation assay from bone marrow) [8, 21]: marked reduction | metastatic burden in lungs (histology) [8, 21]: marked reduction | primary tumor growth ([8]; 4T1, primary tumor resected at day 15): no effect | IC50 [9]: 2500 nM | IC50 ([10]; Homo sapiens, po, read-out: IC50 on % LPA C18:2 reduction from baseline): 0.015 µg/mL (≈ 0.0298 µM) | circulating levels of LPA C18:2 ([10]; maximal inhibition at cohorts 4 and 5 dose levels): dose-related decrease | time of peak inhibition of LPA C18:2 after dose ([10]; single oral dose): 1 to 2 h | Tmax ([11]; male, human, in vivo, po): 1 h | maximum plasma concentrations versus dose ([11]; single ascending oral doses, five cohorts): increased dose proportionally | adverse events [11, 22]: no adverse events reported | safety and tolerability [11, 22]: well tolerated | tumor growth ([12]; E0771, 30 mg/kg b.i.d. oral from day 3 to day 40, compared with control group): reduced the tumor growth | complete tumor eradication ([12]; E0771, n = 10 per group): complete tumor eradication in two mice | plasma exposure [13]: dose-proportional increase | effects on respiratory functions [14]: no relevant effects | activity of EGFR [15]: significantly decreased | activity of MCP-1 [15]: significantly decreased | activity of collagen III (Col-III) [15]: significantly decreased | activity of sIL-6 [15]: significantly decreased | activity of sIL-8 [15]: significantly decreased | activity of sVEGF [15]: significantly decreased | activity of αSMA [15]: significantly decreased | IC50 [16]: 1030 nM | ED50 ([17]; Mus musculus, po, 1 h, read-out: ED50, reduction of circulating LPA C18:2): ~3 mg/kg | reduction of circulating LPA C18:2 ([17]; male CD1 mice, 3, 10 and 30 mg/kg oral gavage): dose-dependent reduction | effects on cardiovascular (including QTc changes) and neurobehavioral functions [18]: no relevant effects

CCc1nc2c(C)cc(N3CCN(CC(=O)N4CC(O)C4)CC3)cn2c1N(C)c1nc(-c2ccc(F)cc2)c(C#N)s1 [ziritaxestat, 2-[[2-ethyl-6-[4-[2-(3-hydroxyazetidin-1-yl)-2-oxo-ethyl]piperazin-1-yl]-8-methyl-imidazo[1,2-a]pyridin-3-yl]-methyl-amino]-4-(4-fluorophenyl)thiazole-5-carbonitrile]
plasma LPA C18:2 levels ([19]; 12 weeks): reducing | tolerability ([19]; 12 weeks): well tolerated | forced vital capacity ([19]; after 12 weeks of treatment): stabilizing | efficacy in bleomycin-induced pulmonary fibrosis model [20]: demonstrated efficacy
